Data as given in ChEMBL document CHEMBL4665651, “Design, synthesis, and biological evaluation of some novel 4-aminoquinazolines as Pan-PI3K inhibitors” (Bioorg Med Chem, 2019).

Columns and labels:
A549 = assay: Antiproliferative activity against human A549 cells assessed as reduction in cell viability incubated for 72 hrs by SRB assay; assay type: functional, cell-based; details: A549, 72 h
Summary of the method: (§1)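 Cell lines grown at 37 °C in 5% CO₂: A549 in RPMI1640, MCF-7 in DMEM, each with 10% FBS plus penicillin/streptomycin/amphotericin B. Cells exposed to a range of compound concentrations for 72 h, then TCA-fixed and SRB-stained. Growth inhibition = 100 − 100×(OD sample − OD day 0)/(OD negative control − OD day 0). IC50 from non-linear regression of percent growth against concentration.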

HCT-116 = assay: Antiproliferative activity against human HCT-116 cells assessed as reduction in cell viability incubated for 72 hrs by SRB assay; assay type: functional, cell-based; details: HCT-116, 72 h
MCF7 = assay: Antiproliferative activity against human MCF7 cells assessed as reduction in cell viability incubated for 72 hrs by SRB assay; assay type: functional, cell-based; details: MCF7, 72 h; summary of the method: as §1
[1] = target: Epidermal growth factor receptor (Homo sapiens, UniProt P00533); assay: Inhibition of EGFR (unknown origin) using FAM-labeled peptide as substrate incubated for 10 mins followed by substrate addition and measured after 1 hr by mobility shift assay
Summary of the method: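 Mobility shift assay in 50 mM HEPES pH 7.5, 10 mM MgCl₂, 2 mM DTT, 0.0015% Brij35. Compound in 10-point DMSO dilution, run in duplicate. Enzyme preincubated with compound 10 min at room temperature. FAM-labeled peptide and ATP then added and reaction run at 28 °C for 1 h. Stopped with EDTA buffer; conversion turned into percent inhibition and fitted to a Hill equation for IC50.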

Epidermal growth factor receptor, sequence (P00533 whole entry): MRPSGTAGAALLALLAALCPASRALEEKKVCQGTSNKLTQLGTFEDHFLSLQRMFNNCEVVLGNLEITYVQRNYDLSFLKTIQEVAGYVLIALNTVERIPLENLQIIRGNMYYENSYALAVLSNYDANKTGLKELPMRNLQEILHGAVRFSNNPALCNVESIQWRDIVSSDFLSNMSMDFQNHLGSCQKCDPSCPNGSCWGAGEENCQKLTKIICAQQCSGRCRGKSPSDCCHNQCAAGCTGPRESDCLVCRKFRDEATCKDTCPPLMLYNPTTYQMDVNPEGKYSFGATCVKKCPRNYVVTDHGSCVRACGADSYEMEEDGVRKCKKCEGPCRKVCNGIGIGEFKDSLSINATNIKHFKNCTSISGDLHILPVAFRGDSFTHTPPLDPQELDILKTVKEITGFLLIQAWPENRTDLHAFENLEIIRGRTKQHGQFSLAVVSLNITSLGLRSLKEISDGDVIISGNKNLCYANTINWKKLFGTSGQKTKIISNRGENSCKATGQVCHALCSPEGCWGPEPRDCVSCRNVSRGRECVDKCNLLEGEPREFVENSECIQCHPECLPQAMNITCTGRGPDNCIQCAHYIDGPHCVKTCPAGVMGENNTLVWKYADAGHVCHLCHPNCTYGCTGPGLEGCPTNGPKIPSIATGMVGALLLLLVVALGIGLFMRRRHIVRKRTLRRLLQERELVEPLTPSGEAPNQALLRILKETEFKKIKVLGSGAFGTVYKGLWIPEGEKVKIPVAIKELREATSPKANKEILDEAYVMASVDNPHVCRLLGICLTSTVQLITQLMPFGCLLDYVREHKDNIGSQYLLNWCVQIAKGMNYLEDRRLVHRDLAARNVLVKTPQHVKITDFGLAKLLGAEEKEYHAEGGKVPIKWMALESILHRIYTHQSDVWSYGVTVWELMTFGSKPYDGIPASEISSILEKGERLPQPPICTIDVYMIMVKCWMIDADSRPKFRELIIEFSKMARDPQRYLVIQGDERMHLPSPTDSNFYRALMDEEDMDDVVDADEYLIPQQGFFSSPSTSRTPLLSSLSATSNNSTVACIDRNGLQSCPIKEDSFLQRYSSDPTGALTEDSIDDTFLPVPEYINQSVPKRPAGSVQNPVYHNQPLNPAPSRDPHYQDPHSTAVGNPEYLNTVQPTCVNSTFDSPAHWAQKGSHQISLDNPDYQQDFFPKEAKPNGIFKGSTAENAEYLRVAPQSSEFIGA

IC50 (A549) [µM]	IC50 (HCT-116) [µM]	IC50 (MCF7) [µM]	IC50 [1] [µM]	Structure (SMILES)
9.36	3.68	6.12		COc1ncc(-c2ccc3ncnc(Nc4ccc(OCCCO)nc4)c3c2)cc1NS(=O)(=O)c1ccc(F)cc1F
3.6	1.42	0.73		COc1ncc(-c2ccc3ncnc(Nc4cnn(CCCO)c4)c3c2)cc1NS(C)(=O)=O
0.86	0.14	0.03		COc1ncc(-c2ccc3nccc(-c4ccnnc4)c3c2)cc1NS(=O)(=O)c1ccc(F)cc1F [OMIPALISIB]
5.2	1.54	0.7		COc1ncc(-c2ccc3ncnc(Nc4cnn(CC(=O)O)c4)c3c2)cc1NS(=O)(=O)c1ccc(F)cc1F
3.76	5.72	2.26		COc1cc(Nc2ncnc3ccc(-c4cnc(OC)c(NS(=O)(=O)c5ccc(F)cc5F)c4)cc23)ccc1OCCO
5.08	5.36	3.08		COc1ncc(-c2ccc3ncnc(Nc4ccc(OCCO)nc4)c3c2)cc1NS(C)(=O)=O
5.2	4.86	3.27		COc1ncc(-c2ccc3ncnc(Nc4ccc(OCCO)cc4)c3c2)cc1NS(C)(=O)=O
13.3	> 20	> 20		CCCCS(=O)(=O)Nc1cc(-c2ccc3ncnc(Nc4ccc(OCCO)nc4)c3c2)cnc1OC
4.12	2.34	4.3		COc1ncc(-c2ccc3ncnc(Nc4ccc(OCCO)nc4)c3c2)cc1NS(=O)(=O)c1ccc(F)cc1F
5.98	7.32	3.74		COc1ncc(-c2ccc3ncnc(Nc4ccc(OCCO)c(Cl)c4)c3c2)cc1NS(=O)(=O)c1ccc(F)cc1F
6.64	9.16	4.82		COc1ncc(-c2ccc3ncnc(Nc4ccc(OCCO)c(F)c4)c3c2)cc1NS(=O)(=O)c1ccc(F)cc1F
4.83	0.48	1.31		COc1ncc(-c2ccc3ncnc(Nc4cnn(CCCO)c4)c3c2)cc1NS(=O)(=O)c1ccc(F)cc1F
2.99	0.97	0.49		COC(=O)CCn1cc(Nc2ncnc3ccc(-c4cnc(OC)c(NS(=O)(=O)c5ccc(F)cc5F)c4)cc23)cn1
4.28	1.26	0.67		COC(=O)Cn1cc(Nc2ncnc3ccc(-c4cnc(OC)c(NS(=O)(=O)c5ccc(F)cc5F)c4)cc23)cn1
3.84	1.29	0.56		COc1ncc(-c2ccc3ncnc(Nc4cnn(CCC(=O)O)c4)c3c2)cc1NS(=O)(=O)c1ccc(F)cc1F
2.69	1.06	1.65		COc1ncc(-c2ccc3ncnc(Nc4ccc(OCCO)cc4)c3c2)cc1NS(=O)(=O)c1ccc(F)cc1F
8.22	1.49	0.77	2.52	COc1ncc(-c2ccc3ncnc(Nc4cnn(CCO)c4)c3c2)cc1NS(C)(=O)=O
